Consider seven compounds from ChEMBL document CHEMBL1150651, “Cholestane glycosides from the bulbs of Ornithogalum thyrsoides and their cytotoxic activity against HL-60 leukemia cells” (J Nat Prod, 2002).

Converted amounts (≈) assume the structure as drawn.

This test has as its system HL-60. Put plainly: Cytotoxicity against human HL60 cells after 72 hrs by MTT assay. Type of test: functional, cell-based. Conditions: HL-60, 72 h. A digest of the protocol: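 HL-60 cells (JCRB 0085) grown in RPMI 1640 with heat-inactivated 10% FBS, L-glutamine, penicillin and streptomycin. Seeded at 4 × 10^4 cells/mL and preincubated 24 h at 37 °C in 5% CO2. Sample added in EtOH-H2O (1:1) at final 0.00001-10 µg/mL; vehicle in control wells. After 72 h, MTT (5 mg/mL in PBS) added for 4 h. Formazan dissolved in DMSO, absorbance read at 550 nm.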
In turn, `COc1ccc(C(=O)O[C@H]2[C@H](O[C@@H]3[C@@H](OC(C)=O)[C@H](O[C@H]4C[C@H]5[C@@H]6CC=C7C[C@@H](O[C@@H]8O[C@H](CO)[C@@H](O)[C@H](O)[C@H]8O)CC[C@]7(C)[C@H]6CC[C@]5(C)[C@@]4(O)[C@H](C)C(=O)CCC(C)C)OC[C@@H]3O)OC[C@@H](O)[C@@H]2O)cc1OC` gave an IC50 of 0.00013 µg/mL (≈ 0.000122 µM).
The compound `COc1cc(C(=O)O[C@H]2[C@H](O[C@@H]3[C@@H](OC(C)=O)[C@H](O[C@H]4C[C@H]5[C@@H]6CC=C7C[C@@H](O[C@@H]8O[C@H](CO[C@@H]9O[C@H](CO)[C@@H](O)[C@H](O)[C@H]9O)[C@@H](O)[C@H](O)[C@H]8O)CC[C@]7(C)[C@H]6CC[C@]5(C)[C@@]4(O)[C@H](C)C(=O)CCC(C)C)OC[C@@H]3O)OC[C@@H](O)[C@@H]2O)cc(OC)c1OC` gave an IC50 of 0.7 µg/mL (≈ 0.557 µM).
Take `CC(=O)O[C@H]1[C@H](O[C@H]2C[C@H]3[C@@H]4CC=C5C[C@@H](O[C@@H]6O[C@H](CO[C@@H]7O[C@H](CO)[C@@H](O)[C@H](O)[C@H]7O)[C@@H](O)[C@H](O)[C@H]6O)CC[C@]5(C)[C@H]4CC[C@]3(C)[C@@]2(O)[C@H](C)C(=O)CCC(C)C)OC[C@H](O)[C@@H]1O[C@@H]1OC[C@@H](O)[C@H](O)[C@H]1O`: the IC50 was greater than 10 µg/mL.
Compound `COc1ccc(C(=O)O[C@H]2[C@H](O[C@@H]3[C@@H](OC(C)=O)[C@H](O[C@H]4C[C@H]5[C@@H]6CC=C7C[C@@H](O[C@@H]8O[C@H](CO[C@@H]9O[C@H](CO)[C@@H](O)[C@H](O)[C@H]9O)[C@@H](O)[C@H](O)[C@H]8O)CC[C@]7(C)[C@H]6CC[C@]5(C)[C@@]4(O)[C@H](C)C(=O)CCC(C)C)OC[C@@H]3O)OC[C@@H](O)[C@@H]2O)cc1OC` showed an IC50 of 0.81 µg/mL (≈ 0.66 µM).
`COc1cc(C(=O)O[C@H]2[C@H](O[C@@H]3[C@@H](OC(C)=O)[C@H](O[C@H]4C[C@H]5[C@@H]6CC=C7C[C@@H](O[C@@H]8O[C@H](CO)[C@@H](O)[C@H](O)[C@H]8O)CC[C@]7(C)[C@H]6CC[C@]5(C)[C@@]4(O)[C@H](C)C(=O)CCC(C)C)OC[C@@H]3O)OC[C@@H](O)[C@@H]2O)cc(OC)c1OC` showed an IC50 of 0.00016 µg/mL (≈ 0.000146 µM).
`CC(C)CCC(=O)[C@@H](C)[C@@]1(O)[C@@H](O[C@@H]2OC[C@H](O)[C@H](O)[C@H]2O)C[C@H]2[C@@H]3CC=C4C[C@@H](O[C@@H]5O[C@H](CO)[C@@H](O)[C@H](O)[C@H]5O)CC[C@]4(C)[C@H]3CC[C@@]21C` gave an IC50 of 0.12 µg/mL (≈ 0.165 µM).
Compound `CC(=O)O[C@H]1[C@H](O[C@H]2C[C@H]3[C@@H]4CC=C5C[C@@H](O[C@@H]6O[C@H](CO)[C@@H](O)[C@H](O)[C@H]6O)CC[C@]5(C)[C@H]4CC[C@]3(C)[C@@]2(O)[C@H](C)C(=O)CCC(C)C)OC[C@H](O)[C@@H]1O[C@@H]1OC[C@@H](O)[C@H](O)[C@H]1O` gave a half-inhibitory concentration (IC50) of 0.013 µg/mL (≈ 0.0144 µM).
